For orientation: AUC means concentration integrated over time. A lower AUC goes with less exposure. In general, MIC refers to the least concentration at which growth counts as inhibited. A higher MIC goes with weaker potency. What is called ED50 is the midpoint of the dose-response relation. Read a low ED50 as greater potency.

In brackets after ≈: the same amount, converted by molar mass.

AUC, MIC and ED50 data for seven molecules are collected here from ChEMBL document CHEMBL1126625, “7-Azetidinylquinolones as antibacterial agents. Synthesis and structure-activity relationships” (J Med Chem, 1993).

In data set [1] the test system is Mus musculus. Nature of the data set: Blood level after oral administration in mice (50 mg/kg) was determined (area under the concentration-time curve recorded at 0.5, 1, 2, and 4 hour after dosing). It counts as ADME, organism-based. Details: dose 50 mg/kg, time < 4 hr, route oral. The following applies: in vivo. The method, boiled down:
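Single oral dose of 50 mg/kg to mice. Blood taken from groups of six mice at 0.5, 1, 2 and 4 h after dosing. Serum levels measured by disk agar diffusion bioassay with Bacillus subtilis ATCC 6633 on Seed Agar, plates incubated 18 h at 37 °C, giving total activity in serum. AUC 0-4 h expressed as μg/mL […].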

Data set [2] has as its system Bacillus cereus. Briefly: Minimum inhibitory concentration (MIC) preventing growth of Bacillus cereus. It counts as functional.
Data set [3] deals with Bacillus subtilis. Nature of the data set: Minimum inhibitory concentration (MIC) preventing growth of Bacillus subtilis. It counts as functional.
Data set [4] deals with Escherichia coli. Briefly: Minimum inhibitory concentration (MIC)preventing growth of Escherichia coli. It counts as functional.
Data set [5] relates to Escherichia coli. Briefly: Efficacy on systemic infections after oral administration in mice was determined against Escherichia coli HM-42. It counts as functional. An outline of the steps:
(§1)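 Mouse protection test using 4 groups of 10 mice. Mice were infected intraperitoneally with a bacterial suspension slightly above LD100. A single oral dose was given immediately after infection, with four doses, one per group, chosen from in vitro activity. Survival was scored after one week, and ED50 (total mg/kg protecting 50% of mice) was interpolated from group survival rates.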

The test system of data set [6] is Klebsiella pneumoniae. Nature of the data set: Minimum inhibitory concentration (MIC)preventing growth of Klebsiella pneumoniae. It counts as functional.
Data set [7] has as its system Morganella morganii. Briefly: Minimum inhibitory concentration (MIC) preventing growth of Morganella morganii. It counts as functional.
Data set [8] concerns Pseudomonas aeruginosa. Briefly: Efficacy on systemic infections after oral administration in mice was determined against Pseudomonas aeruginosa HS-116. It counts as functional. An outline of the steps:
as §1

Data set [9] deals with Proteus vulgaris. Nature of the data set: Minimum inhibitory concentration (MIC) preventing growth of Proteus vulgaris. It counts as functional.
The subject of data set [10] is Staphylococcus epidermidis. Nature of the data set: Minimum inhibitory concentration (MIC) preventing growth of Staphylococcus epidermidis. It counts as functional.
Data set [11] relates to Staphylococcus aureus. Nature of the data set: Minimum inhibitory concentration (MIC) preventing growth of […]. It counts as functional.
Data set [12] deals with Staphylococcus aureus. Briefly: Efficacy on systemic infections after oral administration in mice was determined against […] HS-93. It counts as functional. An outline of the steps: as §1
The test system of data set [13] is Enterococcus faecalis. Briefly: Minimum inhibitory concentration (MIC) preventing growth of Streptococcus faecalis ATCC 10541. It counts as functional.
The subject of data set [14] is Enterobacter cloacae. Briefly: Minimum inhibitory concentration (MIC)preventing growth of Enterobacter cloacae. It counts as functional.
The subject of data set [15] is Pseudomonas aeruginosa. Briefly: Minimum inhibitory concentration (MIC)preventing growth of Pseudomonas aeruginosa. It counts as functional.

As for `CNC1(C)CN(c2cc3c(cc2F)c(=O)c(C(=O)O)cn3C2CC2)C1`, in [1], the area under the curve (AUC) amounted to 8400 ng·h/mL. For the same molecule, the MIC in data set [2] was 0.25 µg/mL (≈ 0.724 µM); in [3], 0.06 µg/mL (≈ 0.174 µM); in data set [4] it was 0.06 µg/mL (≈ 0.174 µM); in data set [6], 0.06 µg/mL (≈ 0.174 µM); in data set [7], 0.06 µg/mL (≈ 0.174 µM); in data set [9], 0.25 µg/mL (≈ 0.724 µM). For the same molecule, the MIC stood at 0.25 µg/mL (≈ 0.724 µM) in data set [10]; 0.25 µg/mL (≈ 0.724 µM) in data set [11]; 1 µg/mL (≈ 2.9 µM) in data set [13]; 0.12 µg/mL (≈ 0.347 µM) in data set [14]; 2 µg/mL (≈ 5.79 µM) in data set [15]. Also, the median effective dose (ED50) in data set [5] is 1.9 mg/kg; in data set [8] it was 69.8 mg/kg; in [12], 16.5 mg/kg.
Molecule `CCNCC1CN(c2cc3c(cc2F)c(=O)c(C(=O)O)cn3C2CC2)C1` returned an area under the curve (AUC) in data set [1] of 0 ng·h/mL. Besides, the MIC in [2] was 0.5 µg/mL (≈ 1.39 µM); in data set [3], 0.06 µg/mL (≈ 0.167 µM); in [4], 0.25 µg/mL (≈ 0.696 µM); in data set [6] it was 0.06 µg/mL (≈ 0.167 µM); in data set [7], 0.5 µg/mL (≈ 1.39 µM); in data set [9], 1 µg/mL (≈ 2.78 µM). The minimal inhibitory concentration (MIC) was 1 µg/mL (≈ 2.78 µM) in data set [10]; 0.5 µg/mL (≈ 1.39 µM) in data set [11]; 4 µg/mL (≈ 11.1 µM) in data set [13]; 0.12 µg/mL (≈ 0.334 µM) in data set [14]; 4 µg/mL (≈ 11.1 µM) in [15].
In data set [1], `CC1(N)CN(c2c(F)cc3c(=O)c(C(=O)O)cn(C4CC4)c3c2F)C1` registered an AUC of 20000 ng·h/mL. Further, the minimal inhibitory concentration (MIC) in data set [2] was 0.12 µg/mL (≈ 0.344 µM); in data set [3], 0.03 µg/mL (≈ 0.0859 µM); in [4], 0.06 µg/mL (≈ 0.172 µM); in data set [6], 0.03 µg/mL (≈ 0.0859 µM); in data set [7] it was 0.12 µg/mL (≈ 0.344 µM); in data set [9], 0.25 µg/mL (≈ 0.716 µM). The minimal inhibitory concentration (MIC) in data set [10] was determined as 0.12 µg/mL (≈ 0.344 µM); in [11] it was 0.12 µg/mL (≈ 0.344 µM); in data set [13], 0.5 µg/mL (≈ 1.43 µM); in data set [14], 0.06 µg/mL (≈ 0.172 µM); in data set [15], 0.5 µg/mL (≈ 1.43 µM). The values for the ED50 in data set [5], in data set [8] and in data set [12] were 3.1 mg/kg, 65.7 mg/kg and 13 mg/kg, respectively.
`CC1(N)CN(c2cc3c(cc2F)c(=O)c(C(=O)O)cn3C2CC2)C1` showed an area under the curve (AUC) in [1] of 7000 ng·h/mL. Besides, the minimum inhibitory concentration (MIC) in [2] is 0.12 µg/mL (≈ 0.362 µM); in data set [3], 0.06 µg/mL (≈ 0.181 µM); in data set [4], 0.06 µg/mL (≈ 0.181 µM); in data set [6] it was 0.12 µg/mL (≈ 0.362 µM); in data set [7], 0.06 µg/mL (≈ 0.181 µM); in data set [9] it was 0.06 µg/mL (≈ 0.181 µM). The minimal inhibitory concentration (MIC) in data set [10] amounted to 0.12 µg/mL (≈ 0.362 µM); in [11], 0.12 µg/mL (≈ 0.362 µM); in data set [13], 0.5 µg/mL (≈ 1.51 µM); in data set [14] it was 0.12 µg/mL (≈ 0.362 µM); in data set [15] it was 0.5 µg/mL (≈ 1.51 µM). Also, the ED50 was 2.7 mg/kg in data set [5], 62.2 mg/kg in [8] and 36.1 mg/kg in data set [12].
`CNC1CN(c2cc3c(cc2F)c(=O)c(C(=O)O)cn3C2CC2)C1` showed an AUC in [1] of 4200 ng·h/mL. The MIC in data set [2] turned out to be 0.12 µg/mL (≈ 0.362 µM); in data set [3] it was 0.03 µg/mL (≈ 0.0905 µM); in data set [4] it was 0.03 µg/mL (≈ 0.0905 µM); in [6], 0.03 µg/mL (≈ 0.0905 µM); in [7], 0.03 µg/mL (≈ 0.0905 µM); in data set [9] it was 0.25 µg/mL (≈ 0.754 µM). In addition, the MIC was found to be 0.12 µg/mL (≈ 0.362 µM) in data set [10]; 0.25 µg/mL (≈ 0.754 µM) in data set [11]; 1 µg/mL (≈ 3.02 µM) in data set [13]; 0.03 µg/mL (≈ 0.0905 µM) in [14]; 0.5 µg/mL (≈ 1.51 µM) in data set [15]. In addition, the ED50 in [5] is 3.8 mg/kg; in data set [8], 145 mg/kg; in data set [12], 36.3 mg/kg.
Turning to `CCNC1CN(c2c(F)cc3c(=O)c(C(=O)O)cn(C4CC4)c3c2F)C1`, the AUC in [1] was found to be 38200 ng·h/mL. The MIC in [2] stood at 0.25 µg/mL (≈ 0.688 µM); in [3], 0.06 µg/mL (≈ 0.165 µM); in data set [4] it was 0.06 µg/mL (≈ 0.165 µM); in [6] it was 0.06 µg/mL (≈ 0.165 µM); in data set [7], 0.06 µg/mL (≈ 0.165 µM); in data set [9] it was 0.25 µg/mL (≈ 0.688 µM). In addition, the MIC came out at 0.25 µg/mL (≈ 0.688 µM) in [10]; 0.25 µg/mL (≈ 0.688 µM) in data set [11]; 1 µg/mL (≈ 2.75 µM) in data set [13]; 0.06 µg/mL (≈ 0.165 µM) in [14]; 2 µg/mL (≈ 5.5 µM) in data set [15]. Further, the median effective dose (ED50) was found to be 1.1 mg/kg in data set [5], 89 mg/kg in data set [8] and 16.6 mg/kg in [12].
`CN(C)C1CN(c2c(F)cc3c(=O)c(C(=O)O)cn(C4CC4)c3c2F)C1` returned an exposure (AUC) in [1] of 38200 ng·h/mL. In addition, the minimum inhibitory concentration (MIC) was 0.25 µg/mL (≈ 0.688 µM) in data set [2]; 0.015 µg/mL (≈ 0.0413 µM) in [3]; 0.06 µg/mL (≈ 0.165 µM) in [4]; 0.06 µg/mL (≈ 0.165 µM) in data set [6]; 0.12 µg/mL (≈ 0.33 µM) in data set [7]; 0.25 µg/mL (≈ 0.688 µM) in data set [9]. The minimum inhibitory concentration (MIC) in [10] was determined as 0.25 µg/mL (≈ 0.688 µM); in data set [11], 0.25 µg/mL (≈ 0.688 µM); in [13], 1 µg/mL (≈ 2.75 µM); in data set [14], 0.06 µg/mL (≈ 0.165 µM); in [15], 2 µg/mL (≈ 5.5 µM). Also, the results for the ED50 in data set [5], in data set [8] and in [12] were 1.7 mg/kg, 90.8 mg/kg and 19.8 mg/kg, respectively.
